Assay results from different studies.
Protocols differ between the studies behind these lines.
SRD5A1: 3-oxo-5-alpha-steroid 4-dehydrogenase 1 (SRD5A1, Homo sapiens, UniProt P18405)
HTR2A: 5-hydroxytryptamine receptor 2A (HTR2A, Homo sapiens, UniProt P28223)
CNR1: Cannabinoid receptor 1 (CNR1, Homo sapiens, UniProt P21554)

SMILES | target | assay | system | conditions | inhibition
COc1cc(C=CC(=O)O)ccc1OC(C)=O | SRD5A1 | enzyme activity in cells, inhibitor | HaCaT | 50 µM | 18.6%
COc1cc2c3c(c1OC)-c1c(OC)ccc(N4CCOCC4)c1CC3N(C)CC2 (stereo not drawn) | HTR2A | ligand displacement, radioligand | – | 10 µM | 49%
COC(=O)C=Cc1ccc(OC(C)=O)c(OC)c1 | SRD5A1 | enzyme activity in cells, inhibitor | HaCaT | 50 µM | 26.4%
Cc1cc(O)c(-c2ccc([C@@H](C)CN(C)C)cc2)c2c1[nH]c(=O)c1sccc12 | Serine/threonine-protein kinase A-Raf (ARAF, Homo sapiens, UniProt P10398) | enzyme activity, inhibitor | – | 0.1 µM, lysate | -26%
O=C(O)/C=C/c1ccc(O)c(O)c1 | SRD5A1 | enzyme activity in cells, inhibitor | HaCaT | 50 µM | 6.07%
Cc1cc(F)cc2c(CCC(=O)N[C@@H]3C(=O)NC[C@H]3O)c(-c3ccc(F)cc3)[nH]c12 | Endothelin-1 receptor (EDNRA, Homo sapiens, UniProt P25101) | cell-free assay | – | 10 µM | -19%
NC/C(=C\F)COc1cccc(Cn2c(=S)[nH]c(=O)c3[nH]cnc32)c1 | CNR1 | ligand displacement, radioligand | – | 10 µM | < 50%
COc1cc2c3c(c1OC)-c1c(OC)ccc(-c4ccc(C#N)cc4)c1CC3N(C)CC2 (stereo not drawn) | HTR2A | ligand displacement, radioligand | – | 10 µM | 34%
CCN1/C(=C/C(C)=O)Sc2ccc(F)cc21 | CNR1 | ligand displacement, radioligand | – | 10 µM | 0%
